Experimental data from ChEMBL document CHEMBL1124663, “Design, synthesis, antineoplastic activity, and chemical properties of bis(carbamate) derivatives of 4,5-bis(hydroxymethyl)imidazole” (J Med Chem, 1989).

Experiments:
Mus musculus [1] = assay: Body weight difference (BWD) of test animals administered with 50 mg/kg compound is determined on day 5 for L1210 tumor cells; format: functional
Summary of the method: (§1)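 L1210 leukaemia: 10^5 cells implanted ip on day 0 in mice. Freshly prepared saline suspension given ip once daily on days 1–5. Body weight difference in g (treated minus control) taken as day 5 minus day 1. Six animals per dose.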

Mus musculus [2] = assay: Body weight difference (BWD) of test animals administered with 50 mg/kg compound is determined on day 5 for P388 tumor cells; format: functional
Summary of the method: (§2)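 P388 leukaemia: about 10^6 cells in ascitic fluid inoculated ip on day 0 (CD2F1 mice). Compound given ip in normal saline as a freshly prepared solution or suspension, once daily on days 1–5. Treated-minus-control body weight difference in g, taken as day 5 minus day 1 weight. Groups of six.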

Mus musculus [3] = assay: Body weight difference (BWD) of test animals administered with 60 mg/kg compound is determined on […] tumor cells; format: functional
Summary of the method: (§3)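 MX-1 human mammary xenograft: solid tumour fragment (1 mm3, 0.5 mg) placed as a subrenal capsule implant on day 0 in NCR-nu mice. Fresh saline suspension dosed ip on days 1, 5 and 9. Body weight difference in g (treated minus control) recorded. Assay evaluated on day 11. Six mice per group.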

Mus musculus [4] = assay: Body weight difference (BWD) of test animals administered with 25 mg/kg compound is determined on day 5 for L1210 tumor cells; format: functional; summary of the method: as §1
Mus musculus [5] = assay: Body weight difference (BWD) of test animals administered with 50 mg/kg compound is determined on day 14 for M5076 minus 1 tumor cells; format: functional
Summary of the method: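 M5076 sarcoma: 10^6 cells inoculated ip on day 0 in B6C3F1 mice. Fresh saline suspension dosed ip every fourth day, on days 1, 5, 9 and 13. Body weight difference in g (treated minus control) taken as day 14 minus day 1. Ten mice per group.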

Mus musculus [6] = assay: Body weight difference (BWD) of test animals administered with 100 mg/kg compound is determined on […] tumor cells; format: functional; summary of the method: as §3
Mus musculus [7] = assay: Body weight difference (BWD) of test animals administered with 100 mg/kg compound is determined on day 5 for P388 tumor cells; format: functional; summary of the method: as §2
Mus musculus [8] = assay: Ability of 12.5 mg/kg of compound to kill L1210 tumor cells in mice is expressed as the log of the tumor cell population at the onset of treatment minus the log of the tumor cell population at the end of treatment; format: functional
Summary of the method: (§4)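 L1210 leukemia, 10^5 cells implanted ip on day 0. Drug given ip daily on days 1-5 as a saline suspension freshly prepared before each injection. Read-out is median survival of treated versus control mice (% T/C), and log cell kill is derived from it.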

Mus musculus [9] = assay: Ability of 25 mg/kg of compound to kill L1210 tumor cells in mice is expressed as the log of the tumor cell population at the onset of treatment minus the log of the tumor cell population at the end of treatment; format: functional; summary of the method: as §4
Mus musculus [10] = assay: The toxicity day was evaluated on day 5 for L1210 tumor cells of test animals dosed with 12.5 mg/kg of compound; 6/6; format: functional
Summary of the method: (§5)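 L1210 leukaemia, 10^5 cells, implanted ip on day 0. Freshly prepared saline suspension dosed ip daily on days 1-5. Toxicity evaluated on day 5 as survivors over animals in the initial test group.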

Mus musculus [11] = assay: Toxicity day evaluation was carried out on day 5 for animal dosed with 6.25 mg/kg compound; 5/6; format: organism-based; design: dose 6.25 mg/kg; conditions: in vivo
Mus musculus [12] = assay: The toxicity day was […] tumor cells of test animals dosed with 400 mg/kg of compound; 1/10; format: functional, M5076
Summary of the method: (§6)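 M5076 sarcoma, 10^6 cells, inoculated ip into B6C3F1 mice on day 0. Fresh saline suspension given ip every fourth day (days 1, 5, 9, 13). Toxicity survivors were scored on day 5 as survivors over initial group. Body-weight difference was day 14 minus day 1.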

Mus musculus [13] = assay: The toxicity day was evaluated on day 5 for L1210 tumor cells of test animals dosed with 100 mg/kg of compound; 6/6; format: functional; summary of the method: as §5
Mus musculus [14] = assay: The percent of the median survival time of test mice compared to control mice, administered with 12.5 mg/kg compound on day 5 for L1210 tumor cells; format: functional; summary of the method: as §4
Mus musculus [15] = assay: The percent of the median survival time of test mice compared to control mice, administered with 200 mg/kg compound on day 14 for M5076 minus 1 tumor cells; format: functional
Summary of the method: (§7)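 M5076 sarcoma, 10^6 cells ip on day 0 in B6C3F1 mice. Drug given ip as a fresh saline suspension every fourth day (days 1, 5, 9, 13). % T/C is median survival of treated versus control mice, counting long-term survivors. Cures are 60-day survivors. Log cell kill is derived from this.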

Mus musculus [16] = assay: Ability of 25 mg/kg of compound to kill M5076 tumor cells in mice is expressed as the log of the tumor cell population at the onset of treatment minus the log of the tumor cell population at the end of treatment; format: functional; summary of the method: as §7
Mus musculus [17] = assay: The percent of the median survival time of test mice compared to control mice is determined for mice administered with 50 mg/kg compound; format: functional
Mus musculus [18] = assay: Ability of 6.25 mg/kg of compound to kill tumor cells in mice is expressed as the log of the tumor cell population at the onset of treatment minus the log of the tumor cell population at the end of treatment; format: functional
Mus musculus [19] = assay: The toxicity day was evaluated on day 0 for LOX tumor cells of test animals dosed with 100 mg/kg of compound; 6/6; format: functional
Mus musculus [20] = assay: The toxicity day was evaluated on day 0 for LOX tumor cells of test animals dosed with 25 mg/kg of compound; 6/6; format: functional
Mus musculus [21] = assay: The toxicity day was evaluated on day 0 for LOX tumor cells of test animals dosed with 50 mg/kg of compound; 6/6; format: functional
Mus musculus [22] = assay: The toxicity day was evaluated […] for MX-1 tumor cells of test animals dosed with 100 mg/kg of compound; 6/6; format: functional
Summary of the method: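 Human MX-1 mammary xenograft, a 1 mm3 (0.5 mg) tumor fragment implanted under the renal capsule of NCR-nu mice on day 0. Drug given ip as a fresh saline suspension on days 1, 5 and 9. Tumor size is assessed on day 11. A negative % T/C is percent shrinkage relative to the initial implant. Survivors in the toxicity group are […].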

Mus musculus [23] = assay: The toxicity day was evaluated […] for M5076 minus 1 tumor cells of test animals dosed with 200 mg/kg of compound; 10/10; format: functional; summary of the method: as §6
Mus musculus [24] = assay: The toxicity day was evaluated […] for M5076 minus 1 tumor cells of test animals dosed with 25 mg/kg of compound; 10/10; format: functional; summary of the method: as §6
Mus musculus [25] = assay: The percent of the median survival time of test mice compared to control mice, administered with 50 mg/kg compound on day 14 for M5076 minus 1 tumor cells; format: functional; summary of the method: as §7
Mus musculus [26] = assay: Toxicity day evaluation was carried out on day 5 for animal dosed with 12.5 mg/kg compound; 6/6; format: organism-based; design: dose 12.5 mg/kg; conditions: in vivo
Mus musculus [27] = assay: Body Weight Difference (BWD) of test animals administered with 12.5 mg/kg compound is determined on day 5 for P388 tumor cells; format: functional; summary of the method: as §2
Mus musculus [28] = assay: Body weight difference (BWD) of test animals administered with 50 mg/kg compound is determined on day 10 for LOX tumor cells.
Mus musculus [29] = assay: Body weight difference (BWD) of test animals administered with 25 mg/kg compound is determined on day 10 for LOX tumor cells.

## CNC(=O)OCc1nc(SC)n(C)c1COC(=O)NC
Mus musculus [1]
  BWD: -0.5 g
Mus musculus [2]
  BWD: -2.6 g
Mus musculus [3]
  BWD: -1.9 g
Mus musculus [4]
  BWD: 0 g
Mus musculus [5]
  BWD: -0.7 g
Mus musculus [6]
  BWD: -2.7 g
Mus musculus [7]
  BWD: -4.1 g
Mus musculus [8]
  KE: -2.35
Mus musculus [9]
  KE: -2.23
Mus musculus [10]
  Survivors / animals tested: 6
Mus musculus [11]
  Survivors / animals tested: 5
Mus musculus [12]
  Survivors / animals tested: 1
Mus musculus [13]
  Survivors / animals tested: 6
Mus musculus [14]
  T/C: 103%
Mus musculus [15]
  T/C: 184%
Mus musculus [16]
  KE: -1.51
Mus musculus [17]
  T/C: 184%
Mus musculus [18]
  KE: -0.83
Mus musculus [19]
  Survivors / animals tested: 6
Mus musculus [20]
  Survivors / animals tested: 6
Mus musculus [21]
  Survivors / animals tested: 6
Mus musculus [22]
  Survivors / animals tested: 6
Mus musculus [23]
  Survivors / animals tested: 10
Mus musculus [24]
  Survivors / animals tested: 10
Mus musculus [25]
  T/C: 119%
Mus musculus [26]
  Survivors / animals tested: 6
Mus musculus [27]
  BWD: -1.2 g
Mus musculus [28]
  BWD: -3.3 g
Mus musculus [29]
  BWD: -3 g
